The source made the active and inactive calls. The calls are words filed in the database; no cut-off is given here.
Tested on: Mus musculus
Test: Antinociceptive activity in ip dosed Swiss mouse assessed as inhibition of acetic acid-induced writhing response at 3 mg/kg, ip administered 30 mins prior to acetic acid challenge measured for 20 mins relative to vehicle-treated control
Assay type: functional, organism-based
In short: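 Mice dosed i.p. with compound or vehicle 15 min before testing, or with indomethacin 3 mg/kg i.p. 30 min before. After 15 min habituation in an enclosure, 0.9% acetic acid given i.p. (1 ml/0.1 kg) and writhes counted for 20 min. Non-responders excluded; n = 4-6; mean ± SD.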

COc1ccc2c(c1)c(CC(=O)O)c(C)n2C(=O)c1ccc(Cl)cc1
inhibition: Active

Source: ChEMBL document CHEMBL3596194, “Design, synthesis and biological evaluation of bivalent benzoxazolone and benzothiazolone ligands as potential anti-inflammatory/analgesic agents” (Bioorg Med Chem, 2015)
